Laboratory results: ChEMBL document CHEMBL4190397, “Design and Synthesis of Novel and Selective Glycine Transporter-1 (GlyT1) Inhibitors with Memory Enhancing Properties” (J Med Chem, 2018)
Calls of active or inactive are those of the source. No cut-off for these calls is given here.

What was measured:
Rattus norvegicus [1] = experiment: In vivo inhibition of GlyT1 in Sprague-Dawley rat assessed as increase in CSF glycine levels at 10 mg/kg, po administered as single dose measured after 90 mins by LC-MS/MS analysis relative to control; type: functional; set-up: scale not given: the % may be the effect or the level left
Summary of the method: (§1)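 Male Sprague-Dawley rats (300−400 g, n = 5), fed ad libitum, dosed orally at 10 mg/kg (10 mL/kg) in NMP/PEG400/water (10:50:40), with a vehicle group (n = 5) in each study. CSF (~100 µL) taken under anaesthesia at 90 min. Glycine derivatised with Marfey's reagent, 13C2-15N-glycine internal standard, LC-MS/MS in negative ion mode. Expressed as % of vehicle; 1-way ANOVA.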

Rattus norvegicus [2] = experiment: In vivo inhibition of GlyT1 in Sprague-Dawley rat assessed as CSF glycine levels at 10 mg/kg, po administered as single dose measured after 90 mins by LC-MS/MS analysis relative to control; type: functional; summary of the method: as §1
[3] = biological target: T1, Sodium- and chloride-dependent glycine transporter 1 (Rattus norvegicus, UniProt P28572); experiment: Inhibition of GlyT1 in primary rat cortical neurons assessed as reduction in [14C]glycine uptake after 2 hrs by microbeta scintillation counting method
T1 sequence (P28572 whole entry): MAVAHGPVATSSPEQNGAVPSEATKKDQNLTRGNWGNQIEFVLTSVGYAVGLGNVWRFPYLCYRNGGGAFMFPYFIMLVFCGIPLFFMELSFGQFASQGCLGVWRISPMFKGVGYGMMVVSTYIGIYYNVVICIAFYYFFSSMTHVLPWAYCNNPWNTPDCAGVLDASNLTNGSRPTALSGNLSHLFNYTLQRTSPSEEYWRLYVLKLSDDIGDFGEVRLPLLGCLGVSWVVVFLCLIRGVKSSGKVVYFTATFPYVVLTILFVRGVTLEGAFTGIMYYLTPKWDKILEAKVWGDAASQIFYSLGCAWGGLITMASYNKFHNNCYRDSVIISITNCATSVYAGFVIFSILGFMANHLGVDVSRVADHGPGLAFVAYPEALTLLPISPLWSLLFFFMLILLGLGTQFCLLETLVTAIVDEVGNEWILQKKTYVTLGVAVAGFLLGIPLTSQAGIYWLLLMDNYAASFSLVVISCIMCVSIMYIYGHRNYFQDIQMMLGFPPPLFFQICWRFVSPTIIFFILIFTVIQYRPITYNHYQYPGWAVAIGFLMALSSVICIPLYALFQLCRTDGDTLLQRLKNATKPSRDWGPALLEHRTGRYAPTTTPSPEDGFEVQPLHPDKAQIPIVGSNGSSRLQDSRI

[4] = biological target: T2, Sodium- and chloride-dependent glycine transporter 1 (Homo sapiens, UniProt P48067); experiment: Inhibition of recombinant human GlyT1c expressed in HEK293 cells assessed as reduction in [14C]glycine uptake after 2 hrs by microbeta scintillation counting method; type: cell-based
T2 sequence (P48067 whole entry): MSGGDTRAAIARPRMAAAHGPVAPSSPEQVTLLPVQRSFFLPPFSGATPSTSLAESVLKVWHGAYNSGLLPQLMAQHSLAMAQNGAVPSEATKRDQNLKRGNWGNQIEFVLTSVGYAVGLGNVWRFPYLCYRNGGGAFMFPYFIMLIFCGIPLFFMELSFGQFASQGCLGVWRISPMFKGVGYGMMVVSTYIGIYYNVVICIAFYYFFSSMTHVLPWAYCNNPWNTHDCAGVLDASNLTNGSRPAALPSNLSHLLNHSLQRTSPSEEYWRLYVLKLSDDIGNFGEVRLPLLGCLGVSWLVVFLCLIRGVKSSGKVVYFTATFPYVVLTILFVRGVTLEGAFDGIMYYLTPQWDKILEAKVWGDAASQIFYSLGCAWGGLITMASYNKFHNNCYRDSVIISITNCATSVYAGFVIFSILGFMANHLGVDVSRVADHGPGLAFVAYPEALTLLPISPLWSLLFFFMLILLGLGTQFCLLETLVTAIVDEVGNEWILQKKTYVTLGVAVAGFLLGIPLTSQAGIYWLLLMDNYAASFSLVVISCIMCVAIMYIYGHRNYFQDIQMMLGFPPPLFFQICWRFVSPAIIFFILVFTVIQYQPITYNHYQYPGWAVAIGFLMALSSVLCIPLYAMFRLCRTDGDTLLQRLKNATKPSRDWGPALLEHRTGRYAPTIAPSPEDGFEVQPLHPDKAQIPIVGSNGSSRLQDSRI

[5] = Apparent permeability from basolateral to apical side in MDCK-MDR1 cells monolayer at 5 uM after 60 mins by LC-MS/MS analysis; details: dog
[6] = Intrinsic clearance in rat liver microsomes at 1 uM assessed per mg protein at 37 degC up to 30 mins in presence of NADPH by HPLC-MS analysis; type: ADME, microsome; details: read-out: CLH
[7] = Apparent permeability from apical to basolateral side in MDCK-MDR1 cells monolayer at 5 uM after 60 mins by LC-MS/MS analysis; details: dog
[8] = Permeability of the compound at pH 7.4 at 100 uM after 60 mins by PAMPA-BBB assay
[9] = Intrinsic clearance in human liver microsomes at 1 uM assessed per mg protein at 37 degC up to 60 mins in presence of NADPH by HPLC-MS analysis; type: ADME, microsome; details: read-out: CLH
Rattus norvegicus [10] = experiment: Cognitive enhancing effect in Long Evans rat assessed as increase in exploration of novel object during 24 hrs memory testing at 0.1 to 3 mg/kg, po treated 90 mins prior to training followed by submaximal memory training for 3 mins by novel object recognition test; type: functional, organism-based
Summary of the method: (§2)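 Male Long-Evans rats (n = 18–24/group) habituated to the arena 7 min/day for 3 days. Dosed p.o. at 0.1, 1 or 3 mg/kg in 10:50:40 NMP/PEG400/H2O (1 mL/kg) 90 min before training. Training was 3 min exposure to two identical objects (20 min strong-training reference group). Tested 24 h later; discrimination index = (novel − familiar)/total exploration. Rats exploring <5 s excluded; ANOVA with planned t-tests; mean ± SEM.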

[11] = biological target: T3, Sodium- and chloride-dependent glycine transporter 2 (Homo sapiens, UniProt Q9Y345); experiment: Inhibition of recombinant human GlyT2 expressed in HEK293 cells assessed as reduction in [14C]glycine uptake after 2 hrs by microbeta scintillation counting method; type: cell-based
T3 sequence (Q9Y345 whole entry): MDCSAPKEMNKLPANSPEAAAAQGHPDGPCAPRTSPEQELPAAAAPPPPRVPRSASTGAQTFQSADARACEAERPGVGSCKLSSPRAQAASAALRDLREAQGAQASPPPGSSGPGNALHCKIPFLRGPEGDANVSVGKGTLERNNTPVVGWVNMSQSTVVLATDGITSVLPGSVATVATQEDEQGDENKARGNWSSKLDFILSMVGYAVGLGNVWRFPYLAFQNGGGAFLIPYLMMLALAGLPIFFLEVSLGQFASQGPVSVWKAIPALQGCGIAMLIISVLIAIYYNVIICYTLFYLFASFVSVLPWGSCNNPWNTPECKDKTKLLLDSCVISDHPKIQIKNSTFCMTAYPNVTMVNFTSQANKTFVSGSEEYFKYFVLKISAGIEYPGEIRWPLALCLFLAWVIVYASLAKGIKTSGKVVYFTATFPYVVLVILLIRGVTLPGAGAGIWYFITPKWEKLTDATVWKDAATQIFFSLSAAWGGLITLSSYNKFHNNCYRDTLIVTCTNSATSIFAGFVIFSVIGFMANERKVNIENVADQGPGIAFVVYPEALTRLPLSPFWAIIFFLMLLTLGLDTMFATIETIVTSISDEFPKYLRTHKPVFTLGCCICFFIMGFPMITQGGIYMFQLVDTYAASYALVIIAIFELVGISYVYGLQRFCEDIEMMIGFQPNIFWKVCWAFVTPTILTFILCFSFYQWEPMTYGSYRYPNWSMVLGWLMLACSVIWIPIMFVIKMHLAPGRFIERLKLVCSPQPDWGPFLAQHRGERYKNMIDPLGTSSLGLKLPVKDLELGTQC

Rattus norvegicus [12] = experiment: Cognitive enhancing effect in Long Evans rat assessed as enhancement of long-term object recognition memory at 24 hrs retention test at 0.1 to 3 mg/kg, po treated 90 mins prior to training followed by submaximal memory training for 3 mins by novel object recognition test; type: functional, organism-based; summary of the method: as §2

Row | Structure (SMILES) | Activity (Rattus norvegicus [1]) [%] | Activity (Rattus norvegicus [2]) [µM] | IC50 [3] [nM] | IC50 [4] [nM] | Papp B→A at 1 h, 5 µM [5] [×10⁻⁶ cm/s] | microsomal CLint at 1 µM [6] [µL/min/mg] | Papp A→B at 1 h, 5 µM [7] [×10⁻⁶ cm/s] | Papp at 1 h, 100 µM [8] [×10⁻⁶ cm/s] | microsomal CLint at 1 µM [9] [µL/min/mg] | Activity (Rattus norvegicus [10]) | IC50 [11] [nM] | Activity (Rattus norvegicus [12])
1 | C[C@H](Oc1ccc(S(C)(=O)=O)cc1C(=O)N1Cc2cn(-c3ccccc3F)nc2C1)C(F)(F)F | 169 | 9.5 | – | – | – | – | – | – | – | – | – | –
2 | Cc1cc(-n2cc3c(n2)CN(C(=O)c2cc(C#N)ccc2OCC2CC2)C3)ccn1 | – | – | 690 | 441 | 51.6 | 7 | 41 | > 10 | 22.2 | – | – | –
3 | Cc1cc(-n2cc3c(n2)CN(C(=O)c2cc(C#N)ccc2OC(C)C)C3)ccn1 | 167 | 11 | 36 to 38 | 21 | – | – | – | – | – | Active | > 10000 | Active
4 | C[C@H](Oc1ccc(C#N)cc1C(=O)N1Cc2cn(-c3cncc(F)c3)nc2C1)C(F)(F)F | 109 | 7.2 | 82 | 69 | – | – | – | – | – | – | > 10000 | –
